Assay results reported in ChEMBL document CHEMBL1240382, “Elucidation of the pharmacokinetic/pharmacodynamic determinant of colistin activity against Pseudomonas aeruginosa in murine thigh and lung infection models” (Antimicrob Agents Chemother, 2010).

Columns and labels:
Pseudomonas aeruginosa [1] = assay: Antimicrobial activity against Pseudomonas aeruginosa ATCC 27853 infected in neutropenic Swiss mouse thigh infection model assessed as reduction in bacterial burden relative to control; format: functional, organism-based; settings: Thigh muscle
In short: (§1)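 Neutropenic thigh-infected Swiss mice; colistin (sulfate) s.c. started 2 h after inoculation, 5–40 mg/kg per dose every 3, 6, 8, 12 or 24 h (5–160 mg/kg/day), two mice per regimen. Killed 24 h after treatment start; each thigh homogenized and plated on nutrient agar; log10 CFU/thigh, lower count limit 100 CFU; change versus 2 h burden.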

Pseudomonas aeruginosa [2] = assay: Antimicrobial activity against Pseudomonas aeruginosa PAO1 infected in neutropenic Swiss mouse thigh infection model assessed as reduction in bacterial burden relative to control; format: functional, organism-based; settings: Thigh muscle; in short: as §1
Pseudomonas aeruginosa [3] = assay: Antimicrobial activity against Pseudomonas aeruginosa isolate 19056 infected in neutropenic Swiss mouse thigh infection model assessed as reduction in bacterial burden relative to control; format: functional, organism-based; settings: Thigh muscle; in short: as §1
Pseudomonas aeruginosa [4] = assay: Antimicrobial activity against Pseudomonas aeruginosa ATCC 27853 infected in neutropenic Swiss mouse lung infection model assessed as reduction in bacterial burden relative to control; format: functional, organism-based
In short: (§2)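 Neutropenic lung-infected Swiss mice; colistin (sulfate) s.c. from 2 h post-inoculation, 5–40 mg/kg per dose every 6, 8, 12 or 24 h. Killed 24 h after treatment start; lungs homogenized in saline and plated; log10 CFU/lung (limit 220 CFU); change versus 2 h burden.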

Pseudomonas aeruginosa [5] = assay: Antimicrobial activity against Pseudomonas aeruginosa PAO1 infected in neutropenic Swiss mouse lung infection model assessed as reduction in bacterial burden relative to control; format: functional, organism-based; in short: as §2
Pseudomonas aeruginosa [6] = assay: Antimicrobial activity against Pseudomonas aeruginosa isolate 19056 infected in neutropenic Swiss mouse lung infection model assessed as reduction in bacterial burden relative to control; format: functional, organism-based; in short: as §2
[7] = fAUC/MIC in Pseudomonas aeruginosa ATCC 27853 infected Swiss mouse thigh infection model assessed as induction of static antimicrobial effect after 24 hrs; format: functional
In short: (§3)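 Unbound single-dose profiles superimposed to give 24-h fAUC (trapezoidal) per regimen, divided by MIC; log10 CFU per thigh or lung at 24 h fitted to inhibitory sigmoid Emax model by nonlinear least squares; fAUC/MIC for stasis (24-h count equal to treatment-start count) and 1-, 2-, 3-log10 kill derived from fitted parameters.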

[8] = fAUC/MIC in Pseudomonas aeruginosa ATCC 27853 infected Swiss mouse thigh infection model assessed as 1-log10 kill after 24 hrs; format: functional; in short: as §3
[9] = fAUC/MIC in Pseudomonas aeruginosa ATCC 27853 infected Swiss mouse thigh infection model assessed as 2-log10 kill after 24 hrs; format: functional; in short: as §3
[10] = fAUC/MIC in Pseudomonas aeruginosa ATCC 27853 infected Swiss mouse thigh infection model assessed as 3-log10 kill after 24 hrs; format: functional; in short: as §3
[11] = fAUC/MIC in Pseudomonas aeruginosa PAO1 infected Swiss mouse thigh infection model assessed as induction of static antimicrobial effect after 24 hrs; format: functional
[12] = fAUC/MIC in Pseudomonas aeruginosa PAO1 infected Swiss mouse thigh infection model assessed as 1-log10 kill after 24 hrs; format: functional; in short: as §3
[13] = fAUC/MIC in Pseudomonas aeruginosa PAO1 infected Swiss mouse thigh infection model assessed as 2-log10 kill after 24 hrs; format: functional
[14] = fAUC/MIC in Pseudomonas aeruginosa PAO1 infected Swiss mouse thigh infection model assessed as 3-log10 kill after 24 hrs; format: functional
[15] = fAUC/MIC in Pseudomonas aeruginosa isolate 19056 infected Swiss mouse thigh infection model assessed as induction of static antimicrobial effect after 24 hrs; format: functional
[16] = fAUC/MIC in Pseudomonas aeruginosa isolate 19056 infected Swiss mouse thigh infection model after assessed as 1-log10 kill 24 hrs; format: functional
[17] = fAUC/MIC in Pseudomonas aeruginosa isolate 19056 infected Swiss mouse thigh infection model after assessed as 2-log10 kill after 24 hrs; format: functional
[18] = fAUC/MIC in Pseudomonas aeruginosa isolate 19056 infected Swiss mouse thigh infection model after assessed as 3-log10 kill after 24 hrs; format: functional
[19] = fAUC/MIC in Pseudomonas aeruginosa ATCC 27853 infected Swiss mouse lung infection model assessed as induction of static antimicrobial effect after 24 hrs; format: functional; in short: as §3
[20] = fAUC/MIC in Pseudomonas aeruginosa ATCC 27853 infected Swiss mouse lung infection model assessed as 1-log10 kill after 24 hrs; format: functional; in short: as §3
[21] = fAUC/MIC in Pseudomonas aeruginosa ATCC 27853 infected Swiss mouse lung infection model assessed as 2-log10 kill after 24 hrs; format: functional; in short: as §3
[22] = fAUC/MIC in Pseudomonas aeruginosa ATCC 27853 infected Swiss mouse lung infection model assessed as 3-log10 kill after 24 hrs; format: functional; in short: as §3
[23] = fAUC/MIC in Pseudomonas aeruginosa PAO1 infected Swiss mouse lung infection model assessed as induction of static antimicrobial effect after 24 hrs; format: functional; in short: as §3
[24] = fAUC/MIC in Pseudomonas aeruginosa PAO1 infected Swiss mouse lung infection model assessed as 1-log10 kill after 24 hrs; format: functional; in short: as §3
[25] = fAUC/MIC in Pseudomonas aeruginosa PAO1 infected Swiss mouse lung infection model assessed as 2-log10 kill after 24 hrs; format: functional; in short: as §3
[26] = fAUC/MIC in Pseudomonas aeruginosa PAO1 infected Swiss mouse lung infection model assessed as 3-log10 kill after 24 hrs; format: functional; in short: as §3
[27] = fAUC/MIC in Pseudomonas aeruginosa isolate 19056 infected Swiss mouse lung infection model assessed as induction of static antimicrobial effect after 24 hrs; format: functional
[28] = fAUC/MIC in Pseudomonas aeruginosa isolate 19056 infected Swiss mouse lung infection model assessed as 1-log10 kill after 24 hrs; format: functional
[29] = fAUC/MIC in Pseudomonas aeruginosa isolate 19056 infected Swiss mouse lung infection model assessed as 2-log10 kill after 24 hrs; format: functional
[30] = fAUC/MIC in Pseudomonas aeruginosa isolate 19056 infected Swiss mouse lung infection model assessed as 3-log10 kill after 24 hrs; format: functional
Pseudomonas aeruginosa [31] = assay: Antimicrobial activity against Pseudomonas aeruginosa ATCC 27853 in neutropenic Swiss mouse thigh infection model assessed as bacterial load in mouse thigh after 2 hrs; format: functional, organism-based; settings: Thigh muscle
In short: (§4)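 Thigh model: female Swiss mice (22–26 g) made neutropenic with cyclophosphamide i.p. (150 mg/kg day −4, 100 mg/kg day −1). Under isoflurane, ~10^7 CFU/ml early-log suspension injected i.m. (50 µl per posterior thigh). Untreated controls killed 2 h post-inoculation; thighs homogenized in saline, filtered, serially diluted, plated on nutrient agar, counted after 24 h at 37°C; log10 CFU/thigh.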

Pseudomonas aeruginosa [32] = assay: Antimicrobial activity against Pseudomonas aeruginosa PAO1 in neutropenic Swiss mouse thigh infection model assessed as bacterial load in mouse thigh after 2 hrs; format: functional, organism-based; settings: Thigh muscle; in short: as §4
Pseudomonas aeruginosa [33] = assay: Antimicrobial activity against Pseudomonas aeruginosa isolate 19056 in neutropenic Swiss mouse thigh infection model assessed as bacterial load in mouse thigh after 2 hrs; format: functional, organism-based; settings: Thigh muscle; in short: as §4
Pseudomonas aeruginosa [34] = assay: Antimicrobial activity against Pseudomonas aeruginosa ATCC 27853 in neutropenic Swiss mouse thigh infection model assessed as bacterial load in mouse thigh at 40 mg/kg, sc after 24 hrs; format: functional, organism-based; set-up: dose 40 mg/kg; in short: as §1
Pseudomonas aeruginosa [35] = assay: Antimicrobial activity against Pseudomonas aeruginosa PAO1 in neutropenic Swiss mouse thigh infection model assessed as bacterial load in mouse thigh at 40 mg/kg, sc after 24 hrs; format: functional, organism-based; set-up: dose 40 mg/kg; in short: as §1
Pseudomonas aeruginosa [36] = assay: Antimicrobial activity against Pseudomonas aeruginosa isolate 19056 in neutropenic Swiss mouse thigh infection model assessed as bacterial load in mouse thigh at 40 mg/kg, sc after 24 hrs; format: functional, organism-based; set-up: dose 40 mg/kg; in short: as §1
Pseudomonas aeruginosa [37] = assay: Antimicrobial activity against Pseudomonas aeruginosa ATCC 27853 in neutropenic Swiss mouse lung infection model assessed as bacterial load in mouse thigh after 2 hrs; format: functional, organism-based; settings: Thigh muscle
Pseudomonas aeruginosa [38] = assay: Antimicrobial activity against Pseudomonas aeruginosa PAO1 in neutropenic Swiss mouse lung infection model assessed as bacterial load in mouse thigh after 2 hrs; format: functional, organism-based; settings: Thigh muscle
Pseudomonas aeruginosa [39] = assay: Antimicrobial activity against Pseudomonas aeruginosa isolate 19056 in neutropenic Swiss mouse lung infection model assessed as bacterial load in mouse thigh after 2 hrs; format: functional, organism-based
In short: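 Lung model: neutropenic Swiss mice under isoflurane given 50 µl of ~10^8 CFU/ml early-log suspension intranasally in ~10 µl portions, then held head-up 1 min. Untreated controls killed 2 h post-inoculation; lungs homogenized in 2 ml saline, viable counts by dilution plating on nutrient agar; lower limit 220 CFU/lung.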

Pseudomonas aeruginosa [40] = assay: Antimicrobial activity against Pseudomonas aeruginosa ATCC 27853 in neutropenic Swiss mouse lung infection model assessed as bacterial load in mouse thigh at 40 mg/kg, sc after 24 hrs; format: functional, organism-based; set-up: dose 40 mg/kg; in short: as §2
Pseudomonas aeruginosa [41] = assay: Antimicrobial activity against Pseudomonas aeruginosa PAO1 in neutropenic Swiss mouse lung infection model assessed as bacterial load in mouse thigh at 40 mg/kg, sc after 24 hrs; format: functional, organism-based; set-up: dose 40 mg/kg; in short: as §2
Pseudomonas aeruginosa [42] = assay: Antimicrobial activity against Pseudomonas aeruginosa ATCC 27853 by broth microdilution method; format: functional, organism-based
In short: (§5)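 Colistin (sulfate) MIC by broth microdilution; strains stored in tryptone soy broth with 20% glycerol at −80°C and subcultured overnight on horse blood agar at 37°C before use.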

Pseudomonas aeruginosa [43] = assay: Antimicrobial activity against Pseudomonas aeruginosa PAO1 by broth microdilution method; format: functional, organism-based; in short: as §5
Pseudomonas aeruginosa [44] = assay: Antimicrobial activity against Pseudomonas aeruginosa isolate 19056 by broth microdilution method; format: functional, organism-based; in short: as §5

Sequence: COLISTIMETHATE SODIUM
- Emax (log10 CFU/organ) (Pseudomonas aeruginosa [1]): 6.29
- Emax (log10 CFU/organ) (Pseudomonas aeruginosa [2]): 5.97
- Emax (log10 CFU/organ) (Pseudomonas aeruginosa [3]): 6.23
- Emax (log10 CFU/organ) (Pseudomonas aeruginosa [4]): 7.58
- Emax (log10 CFU/organ) (Pseudomonas aeruginosa [5]): 7.36
- Emax (log10 CFU/organ) (Pseudomonas aeruginosa [6]): 6.86
- fAUC/MIC [7]: 17.3
- fAUC/MIC [8]: 22.7
- fAUC/MIC [9]: 31.2
- fAUC/MIC [10]: 55.1
- fAUC/MIC [11]: 14.4
- fAUC/MIC [12]: 22.8
- fAUC/MIC [13]: 36.1
- fAUC/MIC [14]: 66.7
- fAUC/MIC [15]: 8.34
- fAUC/MIC [16]: 15.6
- fAUC/MIC [17]: 27.6
- fAUC/MIC [18]: 53.3
- fAUC/MIC [19]: 6.43
- fAUC/MIC [20]: 15.6
- fAUC/MIC [21]: 37.9
- fAUC/MIC [22]: 105
- fAUC/MIC [23]: 5.42
- fAUC/MIC [24]: 16.7
- fAUC/MIC [25]: 45.9
- fAUC/MIC [26]: 135
- fAUC/MIC [27]: 4.07
- fAUC/MIC [28]: 12.2
- fAUC/MIC [29]: 36.9
- fAUC/MIC [30]: 141
- log10cfu (Pseudomonas aeruginosa [31]): 6.14
- log10cfu (Pseudomonas aeruginosa [32]): 6.35
- log10cfu (Pseudomonas aeruginosa [33]): 6.26
- log10cfu (Pseudomonas aeruginosa [34]): 3.17
- log10cfu (Pseudomonas aeruginosa [35]): 4.01
- log10cfu (Pseudomonas aeruginosa [36]): 3.69
- log10cfu (Pseudomonas aeruginosa [37]): 6.64
- log10cfu (Pseudomonas aeruginosa [38]): 6.92
- log10cfu (Pseudomonas aeruginosa [39]): 6.43
- log10cfu (Pseudomonas aeruginosa [40]): 3.58
- log10cfu (Pseudomonas aeruginosa [41]): 3.09
- MIC (Pseudomonas aeruginosa [42]): 1 µg/mL
- MIC (Pseudomonas aeruginosa [43]): 1 µg/mL
- MIC (Pseudomonas aeruginosa [44]): 0.5 µg/mL
